ChEMBL document CHEMBL1131261, “Synthesis and antitumor activity of ring A- and F-modified hexacyclic camptothecin analogues” (J Med Chem, 1998)
Values after ≈ are worked out from the molar mass of the structure shown.

Key:
QG-56 = experiment: In vitro antitumor activity against QG-56 (human lung cancer) cells.; assay type: functional, cell-based
Method in brief: (§1)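 MTT assay of cell growth after 3 days of incubation. IC50 is the dose that inhibits growth of 50% of the cultivated cells, given in ng/mL.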

[1] = target: T1, DNA topoisomerase 1 (Homo sapiens) (UniProt P11387); experiment: Inhibition of topoisomerase-1 compared to SN-38.
T1 sequence (whole entry): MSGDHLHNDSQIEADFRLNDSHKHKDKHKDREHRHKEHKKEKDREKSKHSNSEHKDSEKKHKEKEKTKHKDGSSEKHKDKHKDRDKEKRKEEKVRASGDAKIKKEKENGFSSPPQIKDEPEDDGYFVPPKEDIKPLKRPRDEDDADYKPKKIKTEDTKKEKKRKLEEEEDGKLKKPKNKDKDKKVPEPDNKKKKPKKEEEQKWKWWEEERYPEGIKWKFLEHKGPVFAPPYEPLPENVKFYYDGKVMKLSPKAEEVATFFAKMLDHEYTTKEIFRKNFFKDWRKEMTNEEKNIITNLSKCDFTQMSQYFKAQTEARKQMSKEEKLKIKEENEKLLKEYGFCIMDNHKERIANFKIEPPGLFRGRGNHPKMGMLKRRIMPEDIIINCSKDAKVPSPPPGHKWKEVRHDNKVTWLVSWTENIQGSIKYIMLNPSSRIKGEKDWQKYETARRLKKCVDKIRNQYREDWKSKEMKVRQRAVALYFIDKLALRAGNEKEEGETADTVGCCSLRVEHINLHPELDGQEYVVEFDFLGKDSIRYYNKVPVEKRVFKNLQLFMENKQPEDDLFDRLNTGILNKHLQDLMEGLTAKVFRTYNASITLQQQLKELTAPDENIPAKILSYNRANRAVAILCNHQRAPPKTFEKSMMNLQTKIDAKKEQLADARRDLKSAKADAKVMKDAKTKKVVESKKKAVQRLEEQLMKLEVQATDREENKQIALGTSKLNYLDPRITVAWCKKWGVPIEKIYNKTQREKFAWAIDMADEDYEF
Method in brief: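 DNA relaxation assay with topoisomerase I. IC50 is the concentration that inhibits 50% of the conversion of supercoiled DNA to its relaxed form. Values are given as the ratio of the test IC50 to the IC50 of SN-38.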

P388 = experiment: In vitro antitumor activity against P388 (murine leukemia) cells.; assay type: functional, cell-based; conditions: Mus musculus
HOC-21 cell line = experiment: In vitro antitumor activity against HOC-21 (human ovarian cancer) cells.; assay type: functional, cell-based; method in brief: as §1

CC[C@@]1(O)C(=O)OCc2c1cc1n(c2=O)Cc2c-1nc1ccc(N)c3c1c2CCO3
IC50 (QG-56): 0.71 ng/mL (≈ 0.00175 µM)
Ratio [1]: 1.2
IC50 (P388): 2.6 ng/mL (≈ 0.00641 µM)
IC50 (HOC-21 cell line): 57.7 ng/mL (≈ 0.142 µM)

CC[C@@]1(O)C(=O)OCc2c1cc1n(c2=O)Cc2c-1nc1ccc(O)c3c1c2CCS3
IC50 (QG-56): 3.68 ng/mL (≈ 0.00871 µM)
Ratio [1]: 1.6
IC50 (P388): 8.63 ng/mL (≈ 0.0204 µM)
IC50 (HOC-21 cell line): 153 ng/mL (≈ 0.361 µM)

CC[C@@]1(O)C(=O)OCc2c1cc1n(c2=O)Cc2c-1nc1ccc(OC)c3c1c2CCS3
IC50 (QG-56): 3.27 ng/mL (≈ 0.00749 µM)
IC50 (P388): 6.49 ng/mL (≈ 0.0149 µM)
IC50 (HOC-21 cell line): 80.2 ng/mL (≈ 0.184 µM)

CC[C@@]1(O)C(=O)OCc2c1cc1n(c2=O)Cc2c-1nc1cc(F)c(C)c3c1c2CCC3
IC50 (QG-56): 0.17 ng/mL (≈ 0.000404 µM)
Ratio [1]: 0.51
IC50 (P388): 0.22 ng/mL (≈ 0.000523 µM)
IC50 (HOC-21 cell line): 2.06 ng/mL (≈ 0.0049 µM)

CCc1c2c(nc3ccc(O)cc13)-c1cc3c(c(=O)n1C2)COC(=O)[C@]3(O)CC [7-ETHYL-10-HYDROXYCAMPTOTHECIN]
IC50 (QG-56): 0.9 ng/mL (≈ 0.00229 µM)
Ratio [1]: 1
IC50 (P388): 1.44 ng/mL (≈ 0.00367 µM)
IC50 (HOC-21 cell line): 41.2 ng/mL (≈ 0.105 µM)

CC[C@@]1(O)C(=O)OCc2c1cc1n(c2=O)Cc2c-1nc1ccc(N)c3c1c2CCC3
IC50 (QG-56): 1.38 ng/mL (≈ 0.00342 µM)
Ratio [1]: 1.4
IC50 (HOC-21 cell line): 35.9 ng/mL (≈ 0.089 µM)

CC[C@@]1(O)C(=O)OCc2c1cc1n(c2=O)Cc2c-1nc1ccc(N)c3c1c2CCS3
IC50 (QG-56): 0.4 ng/mL (≈ 0.000949 µM)
Ratio [1]: 0.9
IC50 (P388): 1.08 ng/mL (≈ 0.00256 µM)
IC50 (HOC-21 cell line): 8.37 ng/mL (≈ 0.0199 µM)

CC[C@@]1(O)C(=O)OCc2c1cc1n(c2=O)Cc2c-1nc1ccc(O)c3c1c2CCC3
Ratio [1]: 0.47

CC[C@@]1(O)C(=O)OCc2c1cc1n(c2=O)Cc2c-1nc1cc(C)cc3c1c2CCC3
IC50 (QG-56): 10.3 ng/mL (≈ 0.0256 µM)
Ratio [1]: 3.6
IC50 (P388): 5.05 ng/mL (≈ 0.0125 µM)
IC50 (HOC-21 cell line): 101 ng/mL (≈ 0.251 µM)

CC[C@@]1(O)C(=O)OCc2c1cc1n(c2=O)Cc2c-1nc1cc(F)c(F)c3c1c2CCC3O (some centres not stated)
IC50 (QG-56): 2.62 ng/mL (≈ 0.00595 µM)
Ratio [1]: 1.2
IC50 (P388): 3.17 ng/mL (≈ 0.0072 µM)
IC50 (HOC-21 cell line): 68.9 ng/mL (≈ 0.156 µM)

CC[C@@]1(O)C(=O)OCc2c1cc1n(c2=O)Cc2c-1nc1cccc3c1c2CCS3
IC50 (QG-56): 1.71 ng/mL (≈ 0.00421 µM)
IC50 (P388): 3.04 ng/mL (≈ 0.00748 µM)
IC50 (HOC-21 cell line): 33 ng/mL (≈ 0.0812 µM)

CC[C@@]1(O)C(=O)OCc2c1cc1n(c2=O)Cc2c-1nc1cc(N)c(O)c3c1c2CCC3
IC50 (QG-56): 11.6 ng/mL (≈ 0.0277 µM)
Ratio [1]: 2.6
IC50 (P388): > 62.5 ng/mL
IC50 (HOC-21 cell line): > 500 ng/mL

CC[C@@]1(O)C(=O)OCc2c1cc1n(c2=O)Cc2c-1nc1cc(OC)cc3c1c2CCC3
IC50 (QG-56): 1.32 ng/mL (≈ 0.00315 µM)
Ratio [1]: 0.7
IC50 (P388): 1.01 ng/mL (≈ 0.00241 µM)
IC50 (HOC-21 cell line): 17.4 ng/mL (≈ 0.0416 µM)

CC[C@@]1(O)C(=O)OCc2c1cc1n(c2=O)Cc2c-1nc1cccc3c1c2CCC3
IC50 (QG-56): 1.63 ng/mL (≈ 0.0042 µM)
Ratio [1]: 4
IC50 (P388): 5.23 ng/mL (≈ 0.0135 µM)
IC50 (HOC-21 cell line): 92.9 ng/mL (≈ 0.239 µM)

CC[C@@]1(O)C(=O)OCc2c1cc1n(c2=O)Cc2c-1nc1ccc(OC)c3c1c2CCN3
IC50 (QG-56): 10.6 ng/mL (≈ 0.0253 µM)
IC50 (P388): 10.7 ng/mL (≈ 0.0255 µM)
IC50 (HOC-21 cell line): 106 ng/mL (≈ 0.254 µM)

CC[C@@]1(O)C(=O)OCc2c1cc1n(c2=O)Cc2c-1nc1cc(Cl)cc3c1c2CCC3
IC50 (QG-56): 0.53 ng/mL (≈ 0.00125 µM)
Ratio [1]: 0.23
IC50 (P388): 0.73 ng/mL (≈ 0.00173 µM)
IC50 (HOC-21 cell line): 14 ng/mL (≈ 0.0331 µM)

CC[C@@]1(O)C(=O)OCc2c1cc1n(c2=O)Cc2c-1nc1cc(F)c(F)c3c1c2CCC3
IC50 (QG-56): 0.38 ng/mL (≈ 0.000895 µM)
Ratio [1]: 0.7
IC50 (P388): 0.48 ng/mL (≈ 0.00113 µM)
IC50 (HOC-21 cell line): 10.9 ng/mL (≈ 0.0257 µM)

CC[C@@]1(O)C(=O)OCc2c1cc1n(c2=O)Cc2c-1nc1cc(F)cc3c1c2CCC3
IC50 (QG-56): 0.16 ng/mL (≈ 0.000394 µM)
Ratio [1]: 0.24
IC50 (P388): 0.26 ng/mL (≈ 0.00064 µM)
IC50 (HOC-21 cell line): 3.39 ng/mL (≈ 0.00834 µM)

CC[C@@]1(O)C(=O)OCc2c1cc1n(c2=O)Cc2c-1nc1cc(O)cc3c1c2CCC3
IC50 (QG-56): 4.7 ng/mL (≈ 0.0116 µM)
Ratio [1]: 0.17
IC50 (P388): 0.99 ng/mL (≈ 0.00245 µM)
IC50 (HOC-21 cell line): 20.6 ng/mL (≈ 0.0509 µM)

CC[C@@]1(O)C(=O)OCc2c1cc1n(c2=O)Cc2c-1nc1ccc(C#N)c3c1c2CCC3
IC50 (QG-56): 4.21 ng/mL (≈ 0.0102 µM)
Ratio [1]: 3.9
IC50 (P388): 8.14 ng/mL (≈ 0.0197 µM)
IC50 (HOC-21 cell line): 73.5 ng/mL (≈ 0.178 µM)

CC[C@@]1(O)C(=O)OCc2c1cc1n(c2=O)Cc2cc3ccccc3nc2-1
Ratio [1]: 0.39

CC[C@@]1(O)C(=O)OCc2c1cc1n(c2=O)Cc2c-1nc1ccc(OC)c3c1c2CCN3C(C)=O
IC50 (QG-56): 29.8 ng/mL (≈ 0.0646 µM)
IC50 (P388): > 62.5 ng/mL
IC50 (HOC-21 cell line): > 500 ng/mL
